Active and inactive are the calls of the source. The rule behind the calls is not given here.
What was measured:
[1] = system: KB; test: Cytotoxicity against human KB cells after 3 days by resazurin microplate assay; assay type: functional, cell-based
Procedure, shortened: (§1)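 Log-phase cells seeded at 7×10^4 cells/mL (KB) or 9×10^4 cells/mL (MCF-7) onto compounds in 0.5% DMSO. Incubated 3 days at 37 °C, 5% CO₂, then resazurin added for 4 h. Fluorescence read at ex 530/em 590 nm. IC50 by curve fit from 6 two-fold serial dilutions. Doxorubicin positive, 0.5% DMSO negative control. Mean of three replicates ± SD.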

[2] = system: NCI-H187; test: Cytotoxicity against human NCI-H187 cells after 5 days by resazurin microplate assay; assay type: functional, cell-based; conditions: NCI-H187, 120 h
Procedure, shortened: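 Log-phase NCI-H187 cells diluted to 9×10^4 cells/mL and seeded onto compounds in 0.5% DMSO. After 5 days at 37 °C, 5% CO₂, resazurin added for 4 h. Fluorescence read at ex 530/em 590 nm. IC50 fitted from 6 two-fold serial dilutions. Doxorubicin and 0.5% DMSO controls. Mean of three replicates ± SD.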

[3] = system: MCF7; test: Cytotoxicity against human MCF7 cells after 3 days by resazurin microplate assay; assay type: functional, cell-based; procedure, shortened: as §1
[4] = system: Vero; test: Cytotoxicity against african green monkey Vero cells expressing GFP after 4 days by fluorescence assay; assay type: cell-based; conditions: Chlorocebus sabaeus, 96 h
Procedure, shortened: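 Vero (African green monkey kidney) cells stably transfected with pEGFP-N1, kept in MEM with 10% heat-inactivated FBS, 2 mM L-glutamine, 1 mM pyruvate, geneticin. Cells seeded at 3.3 × 10⁴ cells/mL onto compounds diluted in 0.5% DMSO, 4 days at 37 °C, 5% CO₂. Bottom-read fluorescence (ex 485/em 535 nm), day-0 background subtracted. IC50 by curve fit from 6 two-fold dilutions.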

[5] = target: DNA topoisomerase 2-alpha (Homo sapiens) (UniProt P11388); test: Inhibition of human topoisomerase 2alpha-mediated decatenation of kinetoplast DNA at 50 uM after 1 hr using ethidium bromide by agarose gel electrophoresis analysis
DNA topoisomerase 2-alpha (Homo sapiens), sequence (P11388 whole entry): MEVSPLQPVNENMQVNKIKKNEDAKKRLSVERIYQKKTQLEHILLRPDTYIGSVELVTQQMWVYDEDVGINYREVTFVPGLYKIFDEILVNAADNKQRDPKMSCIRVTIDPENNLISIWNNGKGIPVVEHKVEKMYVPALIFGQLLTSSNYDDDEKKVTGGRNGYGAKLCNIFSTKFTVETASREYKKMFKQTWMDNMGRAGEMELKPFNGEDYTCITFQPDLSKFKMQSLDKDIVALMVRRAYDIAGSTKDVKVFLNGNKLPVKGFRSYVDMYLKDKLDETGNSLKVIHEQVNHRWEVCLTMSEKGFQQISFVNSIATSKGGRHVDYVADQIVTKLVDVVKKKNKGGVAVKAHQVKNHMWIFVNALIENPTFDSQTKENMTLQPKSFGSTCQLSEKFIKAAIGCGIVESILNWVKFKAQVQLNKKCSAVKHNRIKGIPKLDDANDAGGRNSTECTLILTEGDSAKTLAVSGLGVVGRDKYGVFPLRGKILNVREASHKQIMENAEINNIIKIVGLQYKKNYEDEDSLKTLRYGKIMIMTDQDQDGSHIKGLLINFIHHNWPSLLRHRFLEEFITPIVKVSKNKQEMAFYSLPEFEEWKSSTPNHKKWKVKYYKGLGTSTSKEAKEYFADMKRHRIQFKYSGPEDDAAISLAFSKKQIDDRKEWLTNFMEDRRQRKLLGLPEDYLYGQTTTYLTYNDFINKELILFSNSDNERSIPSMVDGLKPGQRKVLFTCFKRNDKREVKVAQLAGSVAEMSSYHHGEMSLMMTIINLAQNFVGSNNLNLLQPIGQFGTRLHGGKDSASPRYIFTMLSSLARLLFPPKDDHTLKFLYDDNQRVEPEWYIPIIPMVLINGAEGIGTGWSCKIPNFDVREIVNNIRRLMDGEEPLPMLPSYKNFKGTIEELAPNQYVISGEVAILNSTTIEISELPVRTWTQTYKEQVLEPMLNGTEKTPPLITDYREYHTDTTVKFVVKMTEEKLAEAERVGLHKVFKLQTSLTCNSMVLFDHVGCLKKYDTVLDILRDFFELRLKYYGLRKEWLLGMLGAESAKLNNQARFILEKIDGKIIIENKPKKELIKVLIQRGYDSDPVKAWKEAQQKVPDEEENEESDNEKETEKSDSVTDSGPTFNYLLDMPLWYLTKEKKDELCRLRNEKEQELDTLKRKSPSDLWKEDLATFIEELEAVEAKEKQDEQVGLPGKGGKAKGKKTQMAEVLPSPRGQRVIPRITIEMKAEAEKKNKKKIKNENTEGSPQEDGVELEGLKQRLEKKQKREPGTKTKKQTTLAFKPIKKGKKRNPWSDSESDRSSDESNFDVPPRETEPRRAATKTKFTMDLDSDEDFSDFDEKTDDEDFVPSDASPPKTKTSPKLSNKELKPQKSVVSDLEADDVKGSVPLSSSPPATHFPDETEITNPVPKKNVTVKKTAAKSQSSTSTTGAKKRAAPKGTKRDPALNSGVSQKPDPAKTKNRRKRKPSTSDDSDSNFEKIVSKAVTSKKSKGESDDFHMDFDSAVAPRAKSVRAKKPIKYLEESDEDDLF
Procedure, shortened: (§2)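 Doxorubicin as positive control. Stopped with Sarkosyl loading dye. Run on 1% agarose in 0.5x TBE with ethidium bromide at 50 V, imaged under UV. Decatenated and linearized kDNA used as markers.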

[6] = target: DNA topoisomerase 2-alpha (Homo sapiens) (UniProt P11388); test: Inhibition of human topoisomerase 2alpha-mediated decatenation of kinetoplast DNA at 20 uM after 1 hr using ethidium bromide by agarose gel electrophoresis analysis; procedure, shortened: as §2
[7] = target: DNA topoisomerase 2-alpha (Homo sapiens) (UniProt P11388); test: Inhibition of human topoisomerase 2alpha-mediated decatenation of kinetoplast DNA at 10 uM after 1 hr using ethidium bromide by agarose gel electrophoresis analysis relative to doxorubicin; procedure, shortened: as §2
[8] = Homo sapiens, KB, 72 h, read-out: IC50
[9] = Homo sapiens, MCF7, 72 h, read-out: IC50

Q: With COC1=C(CC(C)(C)CNC(=O)c2ccccc2)C(=O)c2ccccc2C1=O as the compound, how does the IC50 [1, 8] read?
A: 117 µM

Q: And the IC50 [2]?
A: 19.1 µM

Q: What about the IC50 [3, 9] of the same compound?
A: 61.8 µM

Q: And the IC50 [4]?
A: 12.3 µM

Q: For COc1cc(C(=O)NCC(C)(C)CC2=C(O)C(=O)c3ccccc3C2=O)c(O)c2ccccc12, which IC50 [1, 8] is on record?
A: 8.62 µM

Q: What about the IC50 [2] of the same compound?
A: 26 µM

Q: And the IC50 [3, 9]?
A: 35.6 µM

Q: What about the IC50 [4] of the same compound?
A: 15.8 µM

Q: And the inhibition [5]?
A: Active

Q: And the inhibition [6]?
A: Active

Q: And the inhibition [7]?
A: inactive

Q: What does the source list for COc1ccc(O)c(C(=O)NCC(C)(C)CC2=C(O)C(=O)c3ccccc3C2=O)c1?
A: IC50 ([1]; kb): Not Active; IC50 [2]: 15 µM; IC50 [3, 9]: 39.6 µM; IC50 [4]: 31.1 µM

Q: What does the source list for COc1ccccc1C(=O)NCC(C)(C)CC1=C(O)C(=O)c2ccccc2C1=O?
A: IC50 [1, 8]: 26.3 µM; IC50 [2]: 42.9 µM; IC50 [3, 9]: 111 µM; IC50 [4]: 31.2 µM

Q: Which results are given for CC(C)(CNC(=O)c1ccccc1O)CC1=C(O)C(=O)c2ccccc2C1=O?
A: IC50 [1, 8]: 44.9 µM; IC50 [2]: 8.83 µM; IC50 [3, 9]: 28.1 µM; IC50 [4]: 32.1 µM; inhibition [5]: Active; inhibition [7]: inactive

Q: How did the IC50 [1, 8] turn out when COc1ccc(OC)c(C(=O)NCC(C)(C)CC2=C(O)C(=O)c3ccccc3C2=O)c1 was run?
A: 86.6 µM

Q: And the IC50 [2]?
A: 40.9 µM

Q: What about the IC50 [3, 9] of the same compound?
A: 99.4 µM

Q: And the IC50 [4]?
A: 89.1 µM

Q: COC1=C(CC(C)(C)CNC(=O)c2ccccc2OC)C(=O)c2ccccc2C1=O was tested. Which IC50 [1, 8] did it give?
A: 33.2 µM

Q: What about the IC50 [2] of the same compound?
A: 34.7 µM

Q: And the IC50 [3, 9]?
A: 70.7 µM

Q: What about the IC50 [4] of the same compound?
A: 27.3 µM

Q: What does the source list for COC1=C(CC(C)(C)CNC(=O)c2cc(OC)ccc2OC)C(=O)c2ccccc2C1=O?
A: IC50 [1, 8]: 34.3 µM; IC50 [2]: 74.3 µM; IC50 [3, 9]: 57.9 µM; IC50 [4]: 36.2 µM

Q: How did the IC50 [1, 8] turn out when CC(C)(CNC(=O)c1ccccc1)CC1=C(O)C(=O)c2ccccc2C1=O was run?
A: 15.2 µM

Q: And the IC50 [2]?
A: 40.1 µM

Q: And the IC50 [3, 9]?
A: 37.1 µM

Q: What about the IC50 [4] of the same compound?
A: 50.5 µM

Q: Which results are given for COC1=C(CC(C)(C)CNC(=O)c2ccc3ccccc3c2)C(=O)c2ccccc2C1=O?
A: IC50 [1, 8]: 34.1 µM; IC50 [2]: 25.7 µM; IC50 [3, 9]: 52.5 µM; IC50 [4]: 36 µM

Q: COc1cc(C(=O)NCC(C)(C)CC2=C(O)C(=O)c3ccccc3C2=O)c(OC)c2ccccc12 was tested. Which IC50 [1, 8] did it give?
A: 47 µM

Q: And the IC50 [2]?
A: 19.8 µM

Q: And the IC50 ([3]; mcf7)?
A: Not Active

Q: What about the IC50 [4] of the same compound?
A: 17.7 µM

Q: And the inhibition [5]?
A: Active

Q: What about the inhibition [7] of the same compound?
A: inactive

Q: Which results are given for CC(C)(CNC(=O)c1ccc2ccccc2c1O)CC1=C(O)C(=O)c2ccccc2C1=O?
A: IC50 [1, 8]: 26.9 µM; IC50 [2]: 14.4 µM; IC50 [3, 9]: 79.5 µM; IC50 [4]: 93.7 µM; inhibition [5]: Active; inhibition [6]: Active; inhibition [7]: inactive

Q: Which results are given for CC(C)(CNC(=O)c1ccc2ccccc2c1)CC1=C(O)C(=O)c2ccccc2C1=O?
A: IC50 [1, 8]: 9 µM; IC50 [2]: 19.5 µM; IC50 [3, 9]: 28.2 µM; IC50 [4]: 46.6 µM; inhibition [5]: Active; inhibition [7]: inactive

Q: What does the source list for COC1=C(CC(C)(C)CNC(=O)c2ccc3ccccc3c2OC)C(=O)c2ccccc2C1=O?
A: IC50 [1, 8]: 64.1 µM; IC50 [2]: 53.2 µM; IC50 [3, 9]: 95.7 µM; IC50 [4]: 60.6 µM

Q: Which results are given for COc1c(C(=O)NCC(C)(C)CC2=C(O)C(=O)c3ccccc3C2=O)ccc2ccccc12?
A: IC50 [1, 8]: 66.9 µM; IC50 [2]: 37 µM; IC50 [3, 9]: 39.8 µM; IC50 [4]: 47.3 µM

Q: How did the IC50 [1, 8] turn out when COc1cccc2c1C(=O)c1c(O)c3c(c(O)c1C2=O)C[C@@](O)(C(=O)CO)C[C@@H]3O[C@H]1C[C@H](N)[C@H](O)[C@H](C)O1 [DOXORUBICIN] was run?
A: 0.9 µM

Q: And the IC50 [2]?
A: 0.16 µM

Q: And the IC50 [4]?
A: 28.8 µM

Q: How did the IC50 [1, 8] turn out when COC1=C(CC(C)(C)CNC(=O)c2cc(OC)c3ccccc3c2OC)C(=O)c2ccccc2C1=O was run?
A: 41.2 µM

Q: What about the IC50 [2] of the same compound?
A: 19.6 µM

Q: And the IC50 ([3]; mcf7)?
A: Not Active

Q: And the IC50 [4]?
A: 30.1 µM

Reference: ChEMBL document CHEMBL1944598, “First synthesis and anticancer activity of novel naphthoquinone amides” (Eur J Med Chem, 2012)
